According to ChEMBL document CHEMBL1124954, “Atrial natriuretic peptide receptor modulators: effects of disubstituted quinazolines on receptor binding and in vitro biological activity” (J Med Chem, 1990):
Active and inactive are the calls of the source. No cut-off for these calls is given here.

Assays:
[1] = Percent increase in [125I]rANP binding at 20 uM concentration in bovine zona glomerulosa membranes; assay type: cell membranes
[2] = In vitro binding affinity towards atrionatriuretic peptide receptor (ANP) using [125I]rANP as radioligand in bovine adrenal zonal glomerulosa membranes
[3] = In vitro binding affinity towards atrionatriuretic peptide receptor (ANP) using [125I]rANP as radioligand in bovine adrenal zonal glomerulosa membranes; Not active at 20 uM
Rattus norvegicus [4] = species: Rattus norvegicus; assay: Inhibition of ACTH (1 nM)-stimulated aldosterone synthesis was determined in rat adrenal glomerulosa (control = 17.4+/-2.5); assay type: functional
Rattus norvegicus [5] = species: Rattus norvegicus; assay: Inhibition of aldosterone synthesis was determined in rat adrenal glomerulosa per 2 hours at 10 uM concentration, in the absence of rANP (control = 1.8+/-0.5); assay type: functional
Rattus norvegicus [6] = species: Rattus norvegicus; assay: Concentration for rANP inhibition of aldosterone synthesis was determined n rat adrenal glomerulosa; assay type: functional
Outline: (§1)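 Collagenase-dispersed male Sprague-Dawley rat adrenal glomerulosa cells were used at about 30,000 cells/mL in M199 with KCl 3.5 mM and BSA 2 mg/mL. They were incubated 2 h at 37 °C with ACTH 1 nM and rANP 10⁻¹⁰–10⁻⁸ M, plus compound or water vehicle. Aldosterone was measured by RIA. The EC50 came from a four-parameter logistic fit, compared by Student's t test, 10 experiments.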

[7] = In vitro binding affinity towards Atrionatriuretic peptide receptor (ANP) using [125I]rANP as radioligand in bovine adrenal zonal glomerulosa membranes
Rattus norvegicus [8] = species: Rattus norvegicus; assay: ACTH-stimulated aldosterone synthesis was determined in rat adrenal glomerulosa cell suspension (control = 8.5+/-0.9); assay type: functional
Rattus norvegicus [9] = species: Rattus norvegicus; assay: Inhibition of aldosterone synthesis was determined in rat adrenal glomerulosa per 2 hours at 3 uM concentration, in the absence of rANP (control = 1+/-0.1); assay type: functional
Rattus norvegicus [10] = species: Rattus norvegicus; assay: Concentration for rANP inhibition of aldosterone synthesis was determined in rat adrenal glomerulosa; assay type: functional; outline: as §1

In the case of `CC/N=C(/NC#N)NCCNc1nc(N(CC)CC)nc2ccccc12`, the Increase [1] is reported as 12%.

Work on `CCN(CC)c1nc(NCCCCN=C(N)N)c2ccccc2n1` yielded an SC50 [2] of 2.2 µM.

`CCN(CC)c1nc(NCC/N=C(\N)NC)c2ccccc2n1` gave an SC50 [2] of 4.5 µM.

Compound `CCN(CC)c1nc(NCCN=C(N)N)c2ccccc2n1` has an SC50 [2] of 2.4 µM.

`CN(CCCN=C(N)N)c1nc(N2CCCC2)c2ccccc2n1` gave an SC50 [2] of 1.5 µM.

With `CCN(CC)c1nc(OC)c2ccccc2n1` the SC50 [3] was “inactive”, the Concentration (Rattus norvegicus [4]) was 17.8 ng/mL and the Concentration (Rattus norvegicus [5]) was 1.4 ng/mL. The EC50 (Rattus norvegicus [6]) was 0.18 nM.

Compound `CN(CCCNC(=O)c1ccco1)c1nc(N2CCCC2)c2ccccc2n1` has an SC50 [2] of 5.6 µM.

`CC/N=C(/N)NCCNc1nc(N(CC)CC)nc2ccccc12` showed an SC50 [2] of 7.4 µM.

Work on `CCN(CC)c1nc(NCC/N=C(/NC)NC#N)c2ccccc2n1` yielded an Increase [1] of 25%.

For `COc1cc2nc(N3CCN(C(=O)c4ccco4)CC3)nc(N)c2cc1OC`, the SC50 [7] was 25 µM.

`c1ccc2c(N3CCCC3)nc(N3CCNCC3)nc2c1` gave an SC50 [2] of 4.2 µM.

`O=C(c1ccco1)N1CCN(c2nc(N3CCCC3)c3ccccc3n2)CC1` gave an SC50 [2] of 7 µM.

In the case of `CCN(CC)c1nc(NCCCN=C(N)N)c2ccccc2n1`, the SC50 [2] is reported as 1.8 µM, the Concentration (Rattus norvegicus [8]) is reported as 7.7 ng/mL and the Concentration (Rattus norvegicus [9]) is reported as 0.9 ng/mL. The EC50 (Rattus norvegicus [10]) was 0.12 nM.
